From ChEMBL document CHEMBL2157863, “Synthesis and evaluation of novologues as C-terminal Hsp90 inhibitors with cytoprotective activity against sensory neuron glucotoxicity” (J Med Chem, 2012)
Active and inactive are the calls of the source. The calls are words filed in the database; no cut-off is given here.

Experiments:
[1] = Cytoprotective activity against glucotoxicity in Sprague-Dawley rat DRG neurons assessed as cell viability at 1 uM by calcein-AM assay; format: functional; details: DRG neuron, read-out: Activity
Summary of the method: (§1)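 Dorsal root ganglion neurons came from embryonic day 15–18 Sprague Dawley rats. They were trypsin-dissociated and grown on collagen in Neurobasal medium with 25 mM glucose, B-27 and 50 ng/ml NGF. Fluorodeoxyuridine and cytosine arabinoside were given for 2 days. On day 3, neurons received compound plus 20 mM excess glucose (45 mM total) for 4 h. Viability was read with 2 μM calcein AM, 30 min at 37°C, ex 485/em 520 nm, normalized to well protein.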

[2] = Cytoprotective activity against glucotoxicity in Sprague-Dawley rat DRG neurons assessed as cell viability by calcein-AM assay; format: functional; details: DRG neuron; summary of the method: as §1
DRG neuron = test: Induction of HSP70 protein expression in Sprague-Dawley rat DRG neurons at 10 to 1000 nM; format: functional
Summary of the method: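 Rat embryonic DRG neurons were preincubated overnight with 10–1000 nM compound or DMSO, then exposed to 4 h hyperglycemia. Hsp70 and β-actin were measured by immunoblot. Band intensity of Hsp70 was normalized to β-actin and expressed as fold of control.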

Nucleic Acid [3] = test: Activation of human HSP70 promoter transfected in rat 50B11 cells at 10 to 1000 nM after 16 hrs by luciferase reporter gene assay; format: cell-based
Summary of the method: (§2)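 50B11 immortalized sensory neurons were grown in DMEM with 25 mM glucose, 10% FCS and 5 μg/ml blasticidin. They were lipofected with a luciferase reporter driven by the human Hsp70 promoter, which carries two heat shock elements. Cells were re-seeded after 24 h and exposed to compound for 16 h. Luciferase in lysates was normalized to total protein per well, with triplicate wells in at least three experiments.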

Nucleic Acid [4] = test: Activation of human HSP70 promoter transfected in rat 50B11 cells at 1 uM after 16 hrs by luciferase reporter gene assay; format: cell-based; summary of the method: as §2
[5] = biological target: T1, Heat shock protein HSP90 (Homo sapiens) (UniProt P07900+P08238); test: Inhibition of HSP90 in human MCF7 cells assessed as degradation of Her2 up to 5 uM after 24 hrs by immunoblot analysis; format: cell-based
Summary of the method: (§3)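 MCF7 cells were exposed to compound for 24 h. Lysates were immunoblotted for the Hsp90 clients Her2, Raf and Akt, with β-actin as loading control. Geldanamycin at 500 nM served as the positive control for client degradation.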

[6] = Ratio of KU-32 ED50 to compound ED50 for cytoprotective activity against glucotoxicity in Sprague-Dawley rat DRG neurons; format: functional, DRG neuron
[7] = biological target: T1, Heat shock protein HSP90 (Homo sapiens); test: Inhibition of HSP90 in human MCF7 cells assessed as degradation of Raf up to 5 uM after 24 hrs by immunoblot analysis; format: cell-based; summary of the method: as §3
[8] = biological target: T1, Heat shock protein HSP90 (Homo sapiens); test: Inhibition of HSP90 in human MCF7 cells assessed as degradation of Akt up to 5 uM after 24 hrs by immunoblot analysis; format: cell-based; summary of the method: as §3

| SMILES | viability at 1 µM [1] [%] | other results |
| --- | --- | --- |
| CO[C@@H]1[C@@H](O)[C@@H](O)[C@H](Oc2ccc(C3CC=CCC3NC(C)=O)c(-c3cccc(C(F)(F)F)c3)c2)OC1(C)C (mixture of isomers) | 69 | – |
| CO[C@@H]1[C@@H](O)[C@@H](O)[C@H](Oc2ccc(CCNC(C)=O)c(-c3ccc(C(F)(F)F)cc3)c2)OC1(C)C | 74 | – |
| CO[C@@H]1[C@@H](O)[C@@H](O)[C@H](Oc2ccc(CCNC(C)=O)c(-c3cccnc3)c2)OC1(C)C | 61 | – |
| CO[C@@H]1[C@@H](O)[C@@H](O)[C@H](Oc2ccc(C3CC=CCC3NC(C)=O)c(-c3cccc(F)c3)c2)OC1(C)C (mixture of isomers) | 78 | – |
| CO[C@@H]1[C@@H](O)[C@@H](O)[C@H](Oc2ccc(CCNC(C)=O)c(-c3ccccc3SC)c2)OC1(C)C | 83 | EC50 [2]: 384 nM |
| COc1cccc(-c2cc(O[C@@H]3OC(C)(C)[C@H](OC)[C@@H](O)[C@H]3O)ccc2CCNC(C)=O)c1 | 78 | – |
| CO[C@@H]1[C@@H](O)[C@@H](O)[C@H](Oc2ccc(CCNC(C)=O)c(-c3ccc4c(c3)OCO4)c2)OC1(C)C | 83 | Activity (DRG neuron): inactive; Activity (Nucleic Acid [3]): inactive; EC50 [2]: 18.4 nM |
| CO[C@@H]1[C@@H](O)[C@@H](O)[C@H](Oc2ccc(CCNC(C)=O)c(-c3ccccc3Cl)c2)OC1(C)C | 71 | – |
| CO[C@@H]1[C@@H](O)[C@@H](O)[C@H](Oc2ccc(CCNC(C)=O)c(-c3cccc(Cl)c3)c2)OC1(C)C | 90 | – |
| COc1ccccc1-c1cc(O[C@@H]2OC(C)(C)[C@H](OC)[C@@H](O)[C@H]2O)ccc1CCNC(C)=O | 92 | Activity (Nucleic Acid [4]): Active |
| CO[C@@H]1[C@@H](O)[C@@H](O)[C@H](Oc2ccc(CCNC(C)=O)c(-c3ccc(F)cc3)c2)OC1(C)C | 75 | – |
| CO[C@@H]1[C@@H](O)[C@@H](O)[C@H](Oc2ccc(CCNC(C)=O)c(-c3ccncc3)c2)OC1(C)C | 81 | – |
| CO[C@@H]1[C@@H](O)[C@@H](O)[C@H](Oc2ccc(CCNC(C)=O)c(-c3ccc(O)cc3)c2)OC1(C)C | 67 | – |
| CO[C@@H]1[C@@H](O)[C@@H](O)[C@H](Oc2ccc(CCNC(C)=O)c(-c3cccc(C(F)(F)F)c3)c2)OC1(C)C | 83 | EC50 [2]: 188 nM |
| CO[C@@H]1[C@@H](O)[C@@H](O)[C@H](Oc2ccc(CCNC(C)=O)c(-c3cccc(CN4CCOCC4)c3)c2)OC1(C)C | 83 | – |
| CO[C@@H]1[C@@H](O)[C@@H](O)[C@H](Oc2ccc3cc(NC(C)=O)c(=O)oc3c2C)OC1(C)C | 86 | Activity (DRG neuron): Active; Activity (Nucleic Acid [3]): Active; EC50 [2]: 240 nM |
| CO[C@@H]1[C@@H](O)[C@@H](O)[C@H](Oc2ccc(CCNC(C)=O)c(-c3cccc(F)c3)c2)OC1(C)C [CEMDOMESPIB] | 95 | inhibition [5]: inactive; Activity (DRG neuron): Active; Ratio ED50 [6]: 14; Activity (Nucleic Acid [3]): Active; inhibition [7]: inactive; EC50 [2]: 13 nM; inhibition [8]: inactive |
| CO[C@@H]1[C@@H](O)[C@@H](O)[C@H](Oc2ccc(CCNC(C)=O)c(-c3ccccc3)c2)OC1(C)C | 76 | – |
| CO[C@@H]1[C@@H](O)[C@@H](O)[C@H](Oc2ccc(CCNC(C)=O)c(-c3cccc(C)c3)c2)OC1(C)C | 82 | – |
